The source made the active and inactive calls. The rule behind the calls is not given here. A value given as a limit tells only on which side of the number the result lay.

The record followed here is ChEMBL document CHEMBL4257565, “A phenotypic approach to the discovery of compounds that promote non-amyloidogenic processing of the amyloid precursor protein: Toward a new profile of indirect β-secretase inhibitors” (Eur J Med Chem, 2018).

For data set [1], the target named is T1, Beta-secretase 1 (Homo sapiens, UniProt P56817). Put plainly: Inhibition of BACE1 in human SH-SY5Y cells harboring wild type APP695 assessed as reduction in amyloid beta (1 to 40) level after 24 hrs by ELISA method. The format is cell-based. The method in brief: (§1)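 Aβ1-40 and Aβ1-42 levels were measured by ELISA in APPwt-expressing SH-SY5Y cells after compound treatment.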
T1 sequence (P56817 whole entry): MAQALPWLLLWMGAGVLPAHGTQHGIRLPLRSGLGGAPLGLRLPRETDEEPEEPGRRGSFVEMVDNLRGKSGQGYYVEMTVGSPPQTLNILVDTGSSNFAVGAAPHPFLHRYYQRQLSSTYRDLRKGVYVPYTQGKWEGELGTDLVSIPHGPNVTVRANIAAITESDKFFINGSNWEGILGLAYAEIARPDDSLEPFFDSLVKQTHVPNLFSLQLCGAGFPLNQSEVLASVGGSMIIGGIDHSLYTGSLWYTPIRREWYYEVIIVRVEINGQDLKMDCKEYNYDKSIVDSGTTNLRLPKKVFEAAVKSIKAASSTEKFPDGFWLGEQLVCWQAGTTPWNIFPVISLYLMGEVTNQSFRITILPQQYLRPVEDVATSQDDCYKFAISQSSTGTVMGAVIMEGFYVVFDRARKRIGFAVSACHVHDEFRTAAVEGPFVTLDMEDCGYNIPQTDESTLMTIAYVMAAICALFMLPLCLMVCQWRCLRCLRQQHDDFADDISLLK

Data set [2] addresses T1, Beta-secretase 1. In words: Inhibition of BACE1 in human SH-SY5Y cells harboring wild type APP695 assessed as increase in alphaCTF level at 3 uM by Western blot method relative to chloroquine. The class given is cell-based. The method in brief:
(§2)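 APP C-terminal fragments (αCTFs and AICD) were detected by Western blot and scored as band intensity. Compounds were tested at 1, 3 and 10 µM.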
(In western blotting, separated proteins are transferred to a membrane and probed.)

In data set [3] the target is T1, Beta-secretase 1. In words: Inhibition of BACE1 in human SH-SY5Y cells harboring wild type APP695 assessed as increase in AICD level at 3 uM by Western blot method relative to chloroquine. The format is cell-based. A digest of the protocol:
as §2

In data set [4] the target is Beta-secretase 1 (Mus musculus) (UniProt P56818). In words: Inhibition of BACE1 in C57BL6 mouse primary neuronal cells assessed as accumulation of AICD level up to 5 uM after 24 hrs by DAPI staining based immunofluorescence assay.
Sequence of Beta-secretase 1 (Mus musculus) (P56818 whole entry): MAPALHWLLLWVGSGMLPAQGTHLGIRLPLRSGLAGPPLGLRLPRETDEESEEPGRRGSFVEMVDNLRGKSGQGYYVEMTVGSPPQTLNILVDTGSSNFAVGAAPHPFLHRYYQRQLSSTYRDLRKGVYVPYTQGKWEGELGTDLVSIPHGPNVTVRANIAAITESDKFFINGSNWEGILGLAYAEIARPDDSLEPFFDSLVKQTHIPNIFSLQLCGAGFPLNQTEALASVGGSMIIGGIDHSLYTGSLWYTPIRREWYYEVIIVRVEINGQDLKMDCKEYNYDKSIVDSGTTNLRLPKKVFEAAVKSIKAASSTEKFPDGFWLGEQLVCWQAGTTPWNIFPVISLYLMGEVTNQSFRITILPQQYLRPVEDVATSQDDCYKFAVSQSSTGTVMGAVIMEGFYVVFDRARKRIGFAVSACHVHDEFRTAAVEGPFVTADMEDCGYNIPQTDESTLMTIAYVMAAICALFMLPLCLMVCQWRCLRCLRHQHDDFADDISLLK
Data set [5] in a line: Cytotoxicity against C57BL6 mouse primary neuronal cells assessed as reduction in cell viability after 24 hrs by LDH assay. The format is cell-based. Particulars: primary neuron.
Data set [6] deals with T1, Beta-secretase 1. Put plainly: Inhibition of BACE1 in human SH-SY5Y cells harboring wild type APP695 assessed as accumulation of AICD level up to 5 uM after 24 hrs by ELISA. The format is cell-based. For orientation: An ELISA detects its analyte on a solid surface through an enzyme-linked reagent.
The subject of data set [7] is SH-SY5Y. Put plainly: Inhibition of alpha secretase in human SH-SY5Y cells harboring wild type APP695 assessed as increase in sAPPalpha level up to 5 uM after 24 hrs by DAPI staining based electro-chemiluminescence immunoassay. The class given is cell-based.
The target in data set [8] is T1, Beta-secretase 1. In words: Inhibition of BACE1 in human SH-SY5Y cells harboring wild type APP695 assessed as reduction in amyloid beta (1 to 42) level up to 5 uM after 24 hrs by ELISA. The format is cell-based. The method in brief: as §1
Data set [9] addresses T1, Beta-secretase 1. Put plainly: Inhibition of recombinant human BACE1 at 10 uM using Mca-S-E-[…]-L-D-AEF-R-K(Dnp)-R-R-NH2 as substrate after 60 mins by fluorescence assay relative to control. The method in brief: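 BACE-1 enzymatic activity was followed by cleavage of the fluorogenic peptide Mca-S-E-V-N-L-D-AE-F-R-K(Dnp)-R-R-NH2.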
In data set [10] the test system is SH-SY5Y. In words: Inhibition of autophagy in human SH-SY5Y cells harboring wild type APP695 assessed as increase in lipidation of LC3-1 to LC3-2 up to 5 uM after 24 hrs by DAPI staining based immunofluorescence assay. The format is functional, cell-based. The method in brief: (§3)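 Autophagy markers were quantified against control: p62 expression and lipidation of LC3-I into LC3-II. Accumulation of p62- and LC3-positive vesicles was scored by immunofluorescence. This was done in SY5Y-APPwt cells and primary neurons.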

The target of data set [11] is Beta-secretase 1 (Mus musculus) (UniProt P56818). Put plainly: Inhibition of BACE1 in C57BL6 mouse primary neuronal cells assessed as increase in mature APP level up to 5 uM after 24 hrs by DAPI staining based immunofluorescence assay relative to control.
Data set [12] deals with T1, Beta-secretase 1. In words: Inhibition of BACE1 in human SH-SY5Y cells harboring wild type APP695 assessed as accumulation of APP-CTF level up to 5 uM after 24 hrs by ELISA. The format is cell-based.
The subject of data set [13] is Primary neuron. In words: Inhibition of autophagy in C57BL6 mouse primary neuronal cells assessed as increase in p62 expression up to 5 uM after 24 hrs by DAPI staining based immunofluorescence assay. The format is functional. The method in brief: as §3
Data set [14] has as its target T1, Beta-secretase 1. Put plainly: Inhibition of BACE1 in human SH-SY5Y cells harboring wild type APP695 assessed as reduction in sAPPbeta level up to 5 uM after 24 hrs by DAPI staining based electro-chemiluminescence immunoassay. The class given is cell-based.
The target of data set [15] is T1, Beta-secretase 1. Put plainly: Inhibition of BACE1 in human SH-SY5Y cells harboring wild type APP695 assessed as increase in mature APP level up to 5 uM after 24 hrs by ELISA. The format is cell-based. Particulars: in the assay text read “by Western blot” for “by ELISA”. The method in brief: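 Full-length APP was resolved and detected with APP-C17 antiserum as two bands. The 110 kDa band is the immature, neosynthesized form and the 115 kDa band is the mature, glycosylated form. Both bands were quantified against the control condition. This was done in SH-SY5Y-APPwt cells and in primary neuronal cultures.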

Data set [16] relates to SH-SY5Y. Put plainly: Inhibition of autophagy in human SH-SY5Y cells harboring wild type APP695 assessed as increase in p62 expression up to 5 uM after 24 hrs by DAPI staining based immunofluorescence assay. The class given is functional, cell-based. The method in brief: as §3
For data set [17], the system named is Primary neuron. Put plainly: Inhibition of autophagy in C57BL6 mouse primary neuronal cells assessed as increase in lipidation of LC3-1 to LC3-2 up to 5 uM after 24 hrs by DAPI staining based immunofluorescence assay. The format is functional. The method in brief: as §3
For data set [18], the target named is Beta-secretase 1 (Mus musculus) (UniProt P56818). In words: Inhibition of BACE1 in C57BL6 mouse primary neuronal cells assessed as accumulation of APP-CTF level up to 5 uM after 24 hrs by DAPI staining based immunofluorescence assay.
In data set [19] the target is T1, Beta-secretase 1. Put plainly: Inhibition of BACE1 in human SH-SY5Y cells harboring wild type APP695 assessed as reduction in amyloid beta (1 to 40) level up to 5 uM after 24 hrs by ELISA. The class given is cell-based. A digest of the protocol: as §1
The subject of data set [20] is SH-SY5Y. Put plainly: Cytotoxicity against human SH-SY5Y cells harboring wild type APP695 assessed as reduction in cell viability after 24 hrs by LDH assay. The format is cell-based.
In data set [21] the target is T1, Beta-secretase 1. Put plainly: Inhibition of BACE1 in human SH-SY5Y cells harboring wild type APP695 assessed as increase in AICD level at 3 uM by Western blot method relative to untreated control. The format is cell-based. The method in brief: as §2
Data set [22] addresses T1, Beta-secretase 1. Put plainly: Inhibition of BACE1 in human SH-SY5Y cells harboring wild type APP695 assessed as increase in alphaCTF level at 3 uM by Western blot method relative to untreated control. The class given is cell-based. The method in brief:
as §2

The term IC50 denotes the concentration that inhibits the measured activity by half. As for `c1cc(-c2ccc(NCCCN3CCCCC3)c(OCCN3CCCCC3)c2)ccc1CN1CCCCC1`, the IC50 at Beta-secretase 1 [1] was determined as 2100 nM. For the same compound, the fold change (FC) at Beta-secretase 1 [2] was 2.6; at Beta-secretase 1 [3] it was 2.5.

For `CN1CCN(Cc2ccccc2-c2ccc(NCCCN3CCCCC3)c(OCCN3CCCCC3)c2)CC1`, the IC50 at Beta-secretase 1 [1] stood at 2600 nM. Moreover, the fold change (FC) turned out to be 5.1 on Beta-secretase 1 [2] and 3.7 at Beta-secretase 1 [3].

As to `c1ccc(-c2ccc(NCCCN3CCCCC3)c(OCCN3CCCCC3)c2)cc1`, the IC50 at Beta-secretase 1 [1] came to 5200 nM. Moreover, the fold change (FC) at Beta-secretase 1 [2] came out at 2.4; at Beta-secretase 1 [3], 2.1.

Usually inhibition stands for the share of the control response that was lost under treatment. As for `CN(C)Cc1ccccc1-c1ccc(NCCCN2CCCCC2)c(OCCC2CCCCC2)c1`, the inhibition result (in data set [4]; at Beta-secretase 1 [6]; in the data set with SH-SY5Y [10]; in data set [11]; at Beta-secretase 1 [12]; in the data set with Primary neuron [13]) was “inactive” in each case. In addition, the inhibition entry (on Beta-secretase 1 [15]; with SH-SY5Y [16]; in the data set with Primary neuron [17]; in data set [18]) was “inactive” throughout. Further, the Activity result (in data set [5]; in the data set with SH-SY5Y [20]) was “Non-Toxic” in each case. For the same compound, on Beta-secretase 1 [1], the half-inhibitory concentration (IC50) was found to be 2100 nM. Besides, the fold change (FC) on Beta-secretase 1 [2] and on Beta-secretase 1 [3] was 0.1 in each case. The inhibition entry in the data set with SH-SY5Y [7], at Beta-secretase 1 [8], on Beta-secretase 1 [14] and at Beta-secretase 1 [19] was “Active” each time. Further, on Beta-secretase 1 [9], the inhibition is < 10%.

`CN(C)Cc1ccccc1-c1cccc(OCCN2CCCCC2)c1`: the half-maximal inhibitory concentration (IC50) on Beta-secretase 1 [1] worked out at 1500 nM. Besides, the fold change (FC) at Beta-secretase 1 [2] is 0.6; at Beta-secretase 1 [3], 0.7.

Take `c1ccc(-c2ccc(NCCCN3CCCCC3)c(OCCN3CCCCC3)c2)c(CN2CCOCC2)c1`: the IC50 on Beta-secretase 1 [1] turned out to be 2800 nM. The fold change (FC) at Beta-secretase 1 [2] is 3.1; at Beta-secretase 1 [3], 1.7.

`CC(C)CN(CCCN1CCN(CCCNc2nc3ccccc3[nH]2)CC1)CC(C)C`: at Beta-secretase 1 [1], the 50% inhibitory concentration (IC50) was 1700 nM. Also, the values for the fold change (FC) at Beta-secretase 1 [2] and on Beta-secretase 1 [3] were 1.3 and 1.8, respectively.

In the case of `CN(C)Cc1ccccc1-c1ccc(NCCCCN2CCCCC2)c(OCCN2CCCCC2)c1`, the half-inhibitory concentration (IC50) on Beta-secretase 1 [1] was 1700 nM. Moreover, the results for the fold change (FC) at Beta-secretase 1 [2] and on Beta-secretase 1 [3] were 4.2 and 3, respectively.

As for `CN(C)Cc1ccccc1-c1ccc(NCCN2CCCCC2)c(OCCN2CCCCC2)c1`, the IC50 at Beta-secretase 1 [1] is 1400 nM. Moreover, the fold change (FC) at Beta-secretase 1 [2] was found to be 5; on Beta-secretase 1 [3], 4.8.

For the compound `CN(C)Cc1ccccc1-c1ccc(NCCCN2CCCCC2)cc1`, the IC50 at Beta-secretase 1 [1] came to 3900 nM. The fold change (FC) came to 0.9 on Beta-secretase 1 [2] and 0.8 on Beta-secretase 1 [3].

On to `CN(C)Cc1ccccc1-c1ccc(NCCCN2CCCCC2)c(OCCCN2CCCCC2)c1`, for which the IC50 at Beta-secretase 1 [1] came out at 2100 nM. Further, the fold change (FC) came out at 4.5 on Beta-secretase 1 [2], 30 on Beta-secretase 1 [21], 50 at Beta-secretase 1 [22] and 5.1 on Beta-secretase 1 [3].

With `CN(C)Cc1ccn(-c2ccc(NCCCN3CCCCC3)c(OCCN3CCCCC3)c2)c1`, the IC50 on Beta-secretase 1 [1] stood at 5000 nM. The fold change (FC) was 3.6 at Beta-secretase 1 [2] and 2 on Beta-secretase 1 [3].

On to `Oc1c(CN2CCCC2)cc(Nc2ccnc3cc(Cl)ccc23)cc1CN1CCCC1`, for which the IC50 at Beta-secretase 1 [1] stood at 5100 nM. Besides, the results for the fold change (FC) at Beta-secretase 1 [2] and on Beta-secretase 1 [3] were 2.1 and 2.5, respectively.

With `CN(C)Cc1ccccc1-c1ccc(NCCN2CCCCC2)c(OCCCN2CCCCC2)c1`, the IC50 on Beta-secretase 1 [1] came out at 2000 nM. For the same compound, the fold change (FC) worked out at 4.5 at Beta-secretase 1 [2] and 3.4 on Beta-secretase 1 [3].

Regarding `c1cc(CN2CCCCC2)cc(-c2ccc(NCCCN3CCCCC3)c(OCCN3CCCCC3)c2)c1`, the IC50 at Beta-secretase 1 [1] was determined as 4300 nM. Further, the fold change (FC) at Beta-secretase 1 [2] amounted to 3.3; at Beta-secretase 1 [3] it was 2.6.

Turning to `CN(C)Cc1ccc(-c2ccc(NCCCN3CCCCC3)c(OCCN3CCCCC3)c2)cc1`, the IC50 on Beta-secretase 1 [1] is 1500 nM. Also, the fold change (FC) on Beta-secretase 1 [2] amounted to 2.1; at Beta-secretase 1 [3], 2.5.

Take `c1ccc(-c2cccc(OCCN3CCCCC3)c2)cc1`: the half-maximal inhibitory concentration (IC50) on Beta-secretase 1 [1] is 9100 nM. The fold change (FC) on Beta-secretase 1 [2] is 0.1; on Beta-secretase 1 [3] it was 0.2.

With `c1ccc(-c2ccc(NCCCN3CCCCC3)c(OCCN3CCCCC3)c2)c(CN2CCCCC2)c1`, the IC50 at Beta-secretase 1 [1] worked out at 2600 nM. For the same compound, the fold change (FC) stood at 4.3 on Beta-secretase 1 [2] and 2.7 on Beta-secretase 1 [3].

For the compound `CN(C)Cc1ccccc1-c1ccc(NCCN2CCCCC2)c(OCCCCN2CCCCC2)c1`, the values for the fold change (FC) on Beta-secretase 1 [2] and on Beta-secretase 1 [3] were 4.4 and 4.8, respectively.
